Test results published in ChEMBL document CHEMBL1138064, “Discovery of N-[(3R)-1-azabicyclo[2.2.2]oct-3-yl]furo[2,3-c]pyridine-5-carboxamide, an agonist of the alpha7 nicotinic acetylcholine receptor, for the potential treatment of cognitive deficits in schizophrenia: synthesis and structure--activity relationship” (J Med Chem, 2006).
Activity calls are given as the source filed them. The calls are words filed in the database; no cut-off is given here.

Assays:
[1] = Clearance in rat constant infusion model; assay type: ADME, organism-based; conditions: in vivo, iv
Procedure, shortened: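 Clearance determined in a rat constant infusion model.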

[2] = biological target: Neuronal acetylcholine receptor subunit alpha-7 (Rattus norvegicus) (UniProt Q05941); assay: Activity at alpha-7 nAChR in Sprague-Dawley rat hippocampal neurons assessed as induction of MLA-inhibited desensitizing inward current at 30 uM relative to (-)-nicotine; assay type: functional, tissue-based; design: scale not given: the % may be the effect or the level left; conditions: Hippocampus
Procedure, shortened: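 Rat hippocampal neurons were recorded by whole-cell patch clamp with rapid agonist application. Desensitizing inward currents were measured, and α7 mediation was tested with MLA (10 nM), n = 3.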

Rattus norvegicus [3] = assay: Reversal of amphetamine-induced gating deficit in Sprague-Dawley at 0.3 mg/kg, iv; assay type: functional, organism-based; design: dose 0.3 mg/kg
Procedure, shortened: (§1)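 Anesthetised rats; d-amphetamine 1 mg/kg iv given to disrupt auditory gating recorded in the hippocampal CA3 region (conditioning vs test responses, analogous to human P50). Agonist given iv afterwards; read-out is % gating versus amphetamine-alone. The 10 mg/kg dose was run as a separate experiment. Brain drug levels were measured after the iv doses.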

Rattus norvegicus [4] = assay: Reversal of amphetamine-induced gating deficit in Sprague-Dawley at 10 mg/kg, iv; assay type: functional; procedure, shortened: as §1
[5] = biological target: Type-2 angiotensin II receptor (Homo sapiens) (UniProt P50052); assay: Inhibition of AT2 receptor at 1 uM
[6] = biological target: Cannabinoid receptor 2 (Homo sapiens) (UniProt P34972); assay: Inhibition of CB2 receptor at 1 uM
[7] = biological target: Gastrin/cholecystokinin type B receptor (Homo sapiens) (UniProt P32239); assay: Inhibition of CCK2 receptor at 1 uM
[8] = biological target: D(1A) dopamine receptor (Homo sapiens) (UniProt P21728); assay: Inhibition of D1 receptor at 1 uM
[9] = biological target: D(3) dopamine receptor (Homo sapiens) (UniProt P35462); assay: Inhibition of D3 receptor at 1 uM
[10] = biological target: D(4) dopamine receptor (Homo sapiens) (UniProt P21917); assay: Inhibition of D4.4 receptor at 1 uM
[11] = biological target: D(1B) dopamine receptor (Homo sapiens) (UniProt P21918); assay: Inhibition of D5 receptor at 1 uM
[12] = biological target: 5-hydroxytryptamine receptor 6 (Homo sapiens) (UniProt P50406); assay: Inhibition of 5HT6 receptor at 1 uM
[13] = biological target: Sodium-dependent serotonin transporter (Homo sapiens) (UniProt P31645); assay: Inhibition of human 5-HT transporter at 1 uM
[14] = biological target: Sigma non-opioid intracellular receptor 1 (Homo sapiens) (UniProt Q99720); assay: Inhibition of sigma receptor at 1 uM
Homo sapiens [15] = species on record: Homo sapiens; assay: Inhibition of Small conductance calcium-activated potassium channel at 1 uM
Homo sapiens [16] = species on record: Homo sapiens; assay: Inhibition of site 2 of sodium channel at 1 uM
[17] = biological target: Phospholipase A2 (Homo sapiens) (UniProt P04054); assay: Inhibition of phospholipase A2 at 1 uM
[18] = biological target: Phosphodiesterase 4 (Homo sapiens) (UniProt P27815+Q08499+Q07343+Q08493); assay: Inhibition of PDE4 at 1 uM; assay type: protein assay
[19] = biological target: Cathepsin G (Homo sapiens) (UniProt P08311); assay: Inhibition of cathepsin G at 1 uM
[20] = biological target: Soluble guanylate cyclase (Homo sapiens) (UniProt Q02153+O75343+P33402+Q02108); assay: Inhibition of stimulated guanylate cyclase at 1 uM; assay type: protein-complex assay
[21] = biological target: Protein kinase C (PKC) (Homo sapiens) (UniProt O94806+P41743+P17252+P05129+Q05655+P05771+Q05513+Q02156+P24723+Q15139+Q04759); assay: Inhibition of PKC at 1 uM; assay type: protein assay
MAO-A = MAO-A (Homo sapiens, UniProt P21397); assay: Inhibition of MAO-A at 1 uM
MAO-B = MAO-B (Homo sapiens, UniProt P27338); assay: Inhibition of MAO-B at 1 uM
[22] = biological target: Tyrosine 3-monooxygenase (Homo sapiens) (UniProt P07101); assay: Inhibition of tyrosine hydroxylase at 1 uM
[23] = biological target: Acetylcholinesterase (Homo sapiens) (UniProt P22303); assay: Inhibition of acetylcholinesterase at 1 uM
Rattus norvegicus [24] = assay: Ability to recognize novel object in Sprague-Dawley rat at 1 mg/kg, sc after 24 hrs; assay type: functional, organism-based; design: dose 1 mg/kg
Procedure, shortened: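 Rats dosed subcutaneously 30 min before each of three experimental sessions. Discrimination between the novel and the familiar object was scored after a 24 h delay.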

[25] = Activity at alpha7-5HT3 chimera expressed in SHEP1 cells by FLIPR assay; assay type: functional, cell-based; conditions: Homo sapiens, SH-EP1
Procedure, shortened: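 Cell-based FLIPR functional assay in SH-EP1 cells expressing the α7-5HT3 chimera. Values are the average of at least five experiments for most compounds.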

[26] = biological target: Neuronal acetylcholine receptor; alpha3/beta4 (Homo sapiens, UniProt P30926+P32297); assay: Inhibition of alpha-3-beta-4 nAChR expressed in SHSY5Y cells by FLIPR assay; assay type: functional, cell-based, SH-SY5Y
Procedure, shortened: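 FLIPR cell-based functional assay in SH-SY5Y cells, which carry α3β4-containing ganglion-type nAChRs; tested for agonist and antagonist activity; IC50 in µM.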

[27] = biological target: Acetylcholine receptor; alpha1/beta1/delta/gamma (Homo sapiens, UniProt P02708+P07510+P11230+Q07001); assay: Inhibition of alpha-1-beta-1-gamma-delta nAChR expressed in TE671cells by FLIPR assay; assay type: functional, cell-based, TE-671
Procedure, shortened: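 Functional FLIPR read-out in TE671 cells expressing native muscle-type α1β1γδ nAChR, cell-based; tested for agonist and antagonist activity; IC50 in µM.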

[28] = biological target: Adenosine receptor A1 (Homo sapiens) (UniProt P30542); assay: Inhibition of adenosine A1 receptor at 1 uM
[29] = Metabolic stability in Sprague-Dawley rat liver microsomes after 1 hr; assay type: ADME, Microsome; conditions: read-out: Stability
Procedure, shortened: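 Rat liver microsomes incubated with compound, in vitro metabolism; read-out is percent of parent remaining at 1 h.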

[30] = biological target: Serotonin 3 (5-HT3) receptor; assay: Activity at 5HT3 receptor expressed in SHEP1 cells by FLIPR assay; assay type: functional, cell-based, Homo sapiens
Procedure, shortened: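 Cell-based FLIPR functional assay in SH-EP1 cells expressing 5-HT3.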

[31] = biological target: Histamine H1 receptor (Homo sapiens) (UniProt P35367); assay: Inhibition of central histamine H1 receptor at 1 uM
[32] = biological target: Histamine H2 receptor (Homo sapiens) (UniProt P25021); assay: Inhibition of histamine H2 receptor at 1 uM
[33] = biological target: Muscarinic acetylcholine receptor M1 (Homo sapiens) (UniProt P11229); assay: Inhibition of M1 receptor at 1 uM
[34] = biological target: Substance-P receptor (Homo sapiens) (UniProt P25103); assay: Inhibition of NK1 receptor at 1 uM
[35] = biological target: Substance-K receptor (Homo sapiens) (UniProt P21452); assay: Inhibition of NK2 receptor at 1 uM
[36] = biological target: Delta-type opioid receptor (Homo sapiens) (UniProt P41143); assay: Inhibition of human delta opioid receptor at 1 uM
[37] = biological target: 5-hydroxytryptamine receptor 1A (Homo sapiens) (UniProt P08908); assay: Inhibition of 5HT1A receptor at 1 uM
[38] = biological target: 5-hydroxytryptamine receptor 2A (Homo sapiens) (UniProt P28223); assay: Inhibition of 5HT2A receptor at 1 uM

Sequence of Substance-P receptor (Homo sapiens) (P25103 whole entry): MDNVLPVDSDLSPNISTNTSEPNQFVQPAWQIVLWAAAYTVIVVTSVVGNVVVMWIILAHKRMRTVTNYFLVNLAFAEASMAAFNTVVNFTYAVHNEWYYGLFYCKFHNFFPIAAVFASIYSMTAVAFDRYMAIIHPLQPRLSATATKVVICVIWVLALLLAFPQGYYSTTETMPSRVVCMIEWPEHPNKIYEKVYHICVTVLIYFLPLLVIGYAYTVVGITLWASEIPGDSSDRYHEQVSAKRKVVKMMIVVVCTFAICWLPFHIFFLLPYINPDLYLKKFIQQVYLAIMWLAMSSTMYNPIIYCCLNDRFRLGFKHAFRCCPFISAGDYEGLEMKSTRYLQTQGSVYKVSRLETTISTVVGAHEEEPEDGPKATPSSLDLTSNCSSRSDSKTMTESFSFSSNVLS
Sequence of MAO-B (P27338 whole entry): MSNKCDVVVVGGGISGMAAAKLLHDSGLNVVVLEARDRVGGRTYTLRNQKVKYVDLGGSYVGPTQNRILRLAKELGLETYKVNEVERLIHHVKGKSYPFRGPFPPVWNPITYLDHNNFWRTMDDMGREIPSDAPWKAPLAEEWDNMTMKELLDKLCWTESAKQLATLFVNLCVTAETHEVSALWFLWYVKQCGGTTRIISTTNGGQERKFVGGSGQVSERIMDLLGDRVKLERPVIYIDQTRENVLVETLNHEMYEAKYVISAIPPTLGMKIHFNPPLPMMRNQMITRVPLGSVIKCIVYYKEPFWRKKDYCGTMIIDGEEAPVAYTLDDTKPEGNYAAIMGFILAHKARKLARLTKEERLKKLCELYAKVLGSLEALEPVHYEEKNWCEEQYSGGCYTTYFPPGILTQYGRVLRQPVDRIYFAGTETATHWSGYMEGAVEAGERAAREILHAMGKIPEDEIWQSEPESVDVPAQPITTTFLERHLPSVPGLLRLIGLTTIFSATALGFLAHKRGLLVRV
Sequence of Gastrin/cholecystokinin type B receptor (Homo sapiens) (P32239 whole entry): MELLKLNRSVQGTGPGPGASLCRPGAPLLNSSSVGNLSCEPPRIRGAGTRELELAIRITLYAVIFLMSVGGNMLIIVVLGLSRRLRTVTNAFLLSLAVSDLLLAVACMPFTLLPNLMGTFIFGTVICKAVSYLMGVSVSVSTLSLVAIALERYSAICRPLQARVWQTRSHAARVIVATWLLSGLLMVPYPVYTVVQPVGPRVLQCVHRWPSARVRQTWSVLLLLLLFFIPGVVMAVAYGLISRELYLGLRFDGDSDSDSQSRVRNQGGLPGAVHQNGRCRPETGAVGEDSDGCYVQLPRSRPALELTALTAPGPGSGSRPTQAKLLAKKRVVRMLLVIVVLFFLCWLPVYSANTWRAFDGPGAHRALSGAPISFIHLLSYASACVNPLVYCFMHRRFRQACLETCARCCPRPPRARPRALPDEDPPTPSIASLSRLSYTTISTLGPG
Sequence of Substance-K receptor (Homo sapiens) (P21452 whole entry): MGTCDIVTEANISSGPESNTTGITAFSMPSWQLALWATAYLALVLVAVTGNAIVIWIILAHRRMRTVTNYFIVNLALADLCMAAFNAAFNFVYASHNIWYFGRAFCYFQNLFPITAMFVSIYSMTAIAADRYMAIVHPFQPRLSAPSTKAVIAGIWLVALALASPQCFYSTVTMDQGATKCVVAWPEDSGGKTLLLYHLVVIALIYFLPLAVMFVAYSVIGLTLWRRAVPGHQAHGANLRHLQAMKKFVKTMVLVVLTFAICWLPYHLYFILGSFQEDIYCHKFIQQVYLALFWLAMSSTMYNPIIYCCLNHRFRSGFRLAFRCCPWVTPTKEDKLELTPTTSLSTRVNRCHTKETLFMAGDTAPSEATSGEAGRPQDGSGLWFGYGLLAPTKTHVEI
Sequence of Neuronal acetylcholine receptor; alpha3/beta4 (P30926 whole entry): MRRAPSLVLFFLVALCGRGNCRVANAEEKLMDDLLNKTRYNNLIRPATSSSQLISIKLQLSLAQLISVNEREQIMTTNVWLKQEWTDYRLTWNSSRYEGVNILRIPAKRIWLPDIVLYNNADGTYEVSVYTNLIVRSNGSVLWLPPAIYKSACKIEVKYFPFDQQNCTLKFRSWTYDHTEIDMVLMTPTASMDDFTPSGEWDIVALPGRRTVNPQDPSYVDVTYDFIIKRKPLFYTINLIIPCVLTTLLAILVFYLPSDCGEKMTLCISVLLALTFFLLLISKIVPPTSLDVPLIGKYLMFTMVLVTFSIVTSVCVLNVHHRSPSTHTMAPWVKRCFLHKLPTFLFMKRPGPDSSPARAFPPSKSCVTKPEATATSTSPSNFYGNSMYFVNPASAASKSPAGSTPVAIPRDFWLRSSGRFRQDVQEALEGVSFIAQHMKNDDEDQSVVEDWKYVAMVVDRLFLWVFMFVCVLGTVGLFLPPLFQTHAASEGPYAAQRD
Sequence of Neuronal acetylcholine receptor; alpha3/beta4 (P32297 whole entry): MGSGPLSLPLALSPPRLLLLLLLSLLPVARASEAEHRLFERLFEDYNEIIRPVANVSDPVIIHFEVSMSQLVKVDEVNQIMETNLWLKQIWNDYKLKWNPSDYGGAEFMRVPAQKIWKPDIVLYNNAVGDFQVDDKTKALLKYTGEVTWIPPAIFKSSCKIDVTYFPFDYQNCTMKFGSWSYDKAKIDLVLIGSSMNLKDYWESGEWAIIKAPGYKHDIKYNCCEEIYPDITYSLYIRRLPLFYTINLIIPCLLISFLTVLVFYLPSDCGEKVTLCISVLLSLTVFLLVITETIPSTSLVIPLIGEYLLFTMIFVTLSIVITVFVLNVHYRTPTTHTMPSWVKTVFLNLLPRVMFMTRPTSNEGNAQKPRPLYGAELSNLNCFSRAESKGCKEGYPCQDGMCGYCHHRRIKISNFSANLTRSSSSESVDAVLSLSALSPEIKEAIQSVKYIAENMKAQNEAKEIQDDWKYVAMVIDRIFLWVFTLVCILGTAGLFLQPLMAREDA
Sequence of D(3) dopamine receptor (Homo sapiens) (P35462 whole entry): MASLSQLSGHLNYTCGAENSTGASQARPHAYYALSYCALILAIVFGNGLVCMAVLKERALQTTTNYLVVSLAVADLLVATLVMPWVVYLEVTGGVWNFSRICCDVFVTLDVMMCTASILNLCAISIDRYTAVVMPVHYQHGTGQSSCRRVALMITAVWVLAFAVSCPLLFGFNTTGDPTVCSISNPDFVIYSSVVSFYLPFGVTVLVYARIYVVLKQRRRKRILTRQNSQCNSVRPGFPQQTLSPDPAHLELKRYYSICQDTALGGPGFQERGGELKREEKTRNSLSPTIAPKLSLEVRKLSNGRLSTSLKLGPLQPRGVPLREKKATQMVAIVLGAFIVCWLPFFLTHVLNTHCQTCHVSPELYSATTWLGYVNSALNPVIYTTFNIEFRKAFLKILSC
Sequence of Cathepsin G (Homo sapiens) (P08311 whole entry): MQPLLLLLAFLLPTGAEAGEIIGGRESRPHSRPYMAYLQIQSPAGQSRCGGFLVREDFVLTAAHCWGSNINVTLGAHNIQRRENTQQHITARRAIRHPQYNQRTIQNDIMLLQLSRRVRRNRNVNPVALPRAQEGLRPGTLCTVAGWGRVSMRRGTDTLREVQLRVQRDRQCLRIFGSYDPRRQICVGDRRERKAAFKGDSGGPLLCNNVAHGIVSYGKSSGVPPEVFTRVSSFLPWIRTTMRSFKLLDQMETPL
Sequence of Histamine H1 receptor (Homo sapiens) (P35367 whole entry): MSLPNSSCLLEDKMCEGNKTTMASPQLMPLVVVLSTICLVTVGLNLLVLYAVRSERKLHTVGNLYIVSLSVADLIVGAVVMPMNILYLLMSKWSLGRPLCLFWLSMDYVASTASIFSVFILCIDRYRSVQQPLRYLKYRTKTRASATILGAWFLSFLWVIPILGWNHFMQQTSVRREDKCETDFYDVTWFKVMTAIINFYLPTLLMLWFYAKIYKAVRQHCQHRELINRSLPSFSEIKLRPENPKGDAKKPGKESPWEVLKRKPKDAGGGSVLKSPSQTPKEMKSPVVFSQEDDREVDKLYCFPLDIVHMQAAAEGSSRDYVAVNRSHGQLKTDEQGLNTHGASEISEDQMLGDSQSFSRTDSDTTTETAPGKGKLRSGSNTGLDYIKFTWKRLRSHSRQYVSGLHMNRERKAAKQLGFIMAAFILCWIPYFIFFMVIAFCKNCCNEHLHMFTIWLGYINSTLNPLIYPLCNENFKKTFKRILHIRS
Sequence of MAO-A (P21397 whole entry): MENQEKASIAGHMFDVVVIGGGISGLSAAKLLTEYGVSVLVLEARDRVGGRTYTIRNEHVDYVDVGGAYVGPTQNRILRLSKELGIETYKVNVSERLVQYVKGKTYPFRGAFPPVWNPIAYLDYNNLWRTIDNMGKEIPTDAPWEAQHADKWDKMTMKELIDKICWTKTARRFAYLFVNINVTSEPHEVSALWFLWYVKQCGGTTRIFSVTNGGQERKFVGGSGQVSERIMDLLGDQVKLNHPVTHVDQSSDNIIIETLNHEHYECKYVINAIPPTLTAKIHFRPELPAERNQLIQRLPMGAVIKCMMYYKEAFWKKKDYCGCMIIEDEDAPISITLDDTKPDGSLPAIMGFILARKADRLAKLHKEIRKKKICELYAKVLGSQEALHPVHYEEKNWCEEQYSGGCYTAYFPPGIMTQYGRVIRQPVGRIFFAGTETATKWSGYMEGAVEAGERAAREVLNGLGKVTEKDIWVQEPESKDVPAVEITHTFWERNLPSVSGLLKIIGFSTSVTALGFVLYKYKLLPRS
Sequence of D(4) dopamine receptor (Homo sapiens) (P21917 whole entry): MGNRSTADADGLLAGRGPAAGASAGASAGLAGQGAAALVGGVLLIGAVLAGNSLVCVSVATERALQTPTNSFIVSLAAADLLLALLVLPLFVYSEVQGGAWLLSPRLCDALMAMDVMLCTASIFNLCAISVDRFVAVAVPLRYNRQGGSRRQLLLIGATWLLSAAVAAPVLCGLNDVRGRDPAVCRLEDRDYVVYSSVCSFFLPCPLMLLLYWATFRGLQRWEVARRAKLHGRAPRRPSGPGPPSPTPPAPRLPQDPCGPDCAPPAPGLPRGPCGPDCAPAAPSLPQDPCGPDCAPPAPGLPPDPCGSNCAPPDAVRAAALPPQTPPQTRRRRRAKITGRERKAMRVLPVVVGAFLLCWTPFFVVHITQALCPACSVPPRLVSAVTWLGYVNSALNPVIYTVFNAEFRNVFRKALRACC

In the case of `O=C(N[C@H]1CN2CCC1CC2)c1cc2ccoc2cn1` [PHA-543613], the clearance [1] is reported as 50 mL/min/kg, the Activity [2] is reported as 220% and the Activity (Rattus norvegicus [3]) is reported as “Active”. For the same compound, the Activity (Rattus norvegicus [4]) was 51%, the inhibition [5] was less than 10% and the inhibition [6] was less than 10%. The inhibition [7] was less than 10%, the inhibition [8] was less than 10% and the inhibition [9] was 10%. For the same compound, the inhibition [10] was 10%, the inhibition [11] was less than 10% and the inhibition [12] was less than 10%. It also gave an inhibition [13] of less than 10%, an inhibition [14] of less than 10% and an inhibition (Homo sapiens [15]) of less than 10%. For the same compound, the inhibition (Homo sapiens [16]) was 13%, the inhibition [17] was 20% and the inhibition [18] was less than 10%. The inhibition [19] was 15%, the inhibition [20] was less than 10% and the inhibition [21] was 18%. The inhibition at 1 µM (MAO-A) was less than 10%, the inhibition at 1 µM (MAO-B) was less than 10% and the inhibition [22] was less than 10%. For the same compound, the inhibition [23] was less than 10%, the Activity (Rattus norvegicus [24]) was “Active” and the EC50 [25] was 65 nM. It also gave an IC50 [26] greater than 100 µM, an IC50 [27] greater than 100 µM and an inhibition [28] of less than 10%. It also gave a remaining at 1 h [29] of 55%, a Ki [30] of 628 nM and an inhibition [31] of less than 10%. For the same compound, the inhibition [32] was less than 10%, the inhibition [33] was 16% and the inhibition [34] was 26%. It also gave an inhibition [35] of less than 10%, an inhibition [36] of 14% and an inhibition [37] of less than 10%. It also gave an inhibition [38] of less than 10%.
